# Measurements reported in ChEMBL document CHEMBL4689842, “EUbOPEN Chemogenomics Library wave 1” (2021).
# System: HEK-293T
# Assay: Multiplex assay against HEK293T;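 on Population Tubulin-Different-Phenotype (%): share of the cells with healthy nuclei that show this phenotype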
# Type: toxicity, cell-based
# Conditions: human
# Outline: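 Imaging took place on a CQ1 microscope at 37°C and 5% CO2 once compound had been added to live cells stained at seeding with Hoechst33342, BioTracker Green Microtubule Cytoskeleton Dye, MitoTracker Red and Annexin V Alexa Fluor 680. CellPathfinder machine-learning gating classed cells as Hoechst high-intensity objects or normal cells, classed normal cells as having healthy, pyknosed or fragmented nuclei, and classed pyknosed cells as mitotic or apoptotic. Tubulin, mitochondrial-mass and membrane-permeability phenotypes are per cents of the healthy-nucleus cells.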
# [1] = 12 h, 1 µM, compound concentration 1 uM, replicate 1
# [2] = 12 h, 1 µM, compound concentration 1 uM, replicate 2
# [3] = 12 h, 10 µM, compound concentration 10 uM, replicate 1
# [4] = 12 h, 10 µM, compound concentration 10 uM, replicate 2
# [5] = 24 h, 1 µM, compound concentration 1 uM, replicate 1
# [6] = 24 h, 1 µM, compound concentration 1 uM, replicate 2
# [7] = 24 h, 10 µM, compound concentration 10 uM, replicate 1
# [8] = 24 h, 10 µM, compound concentration 10 uM, replicate 2
# [9] = 48 h, 1 µM, compound concentration 1 uM, replicate 1
# [10] = 48 h, 1 µM, compound concentration 1 uM, replicate 2
# [11] = 48 h, 10 µM, compound concentration 10 uM, replicate 1
# [12] = 48 h, 10 µM, compound concentration 10 uM, replicate 2
structure (smiles),measurement,setting,value
CCCc1cc(C)[nH]c(=O)c1CNC(=O)c1cc(-c2ccc(N3CCN(C(C)C)CC3)nc2)cc2c1cnn2C(C)C,Population Apoptotic (%),[1],63%
same,Population Fragmented Nuclei (%),[1],13%
same,Population Healthy Nuclei (%),[1],25%
same,Population Hoechst High Intensity Objects (%),[1],13%
same,Population Membrane Permeable-Phenotype (%),[1],9%
same,Population Mitochondria Different-Phenotype (%),[1],97%
same,Population Mitotic Cells (%),[1],36%
same,Population Normal (%),[1],86%
same,Population Pyknosed Nuclei (%),[1],60%
same,Population Tubulin-Different-Phenotype (%),[1],86%
same,Total Cell Count,[1],193
same,Population Apoptotic (%),[2],51%
same,Population Fragmented Nuclei (%),[2],4%
same,Population Healthy Nuclei (%),[2],27%
same,Population Hoechst High Intensity Objects (%),[2],3%
same,Population Membrane Permeable-Phenotype (%),[2],3%
same,Population Mitochondria Different-Phenotype (%),[2],87%
same,Population Mitotic Cells (%),[2],48%
same,Population Normal (%),[2],96%
same,Population Pyknosed Nuclei (%),[2],67%
same,Population Tubulin-Different-Phenotype (%),[2],94%
same,Total Cell Count,[2],200
same,Population Apoptotic (%),[3],94%
same,Population Fragmented Nuclei (%),[3],9%
same,Population Healthy Nuclei (%),[3],20%
same,Population Hoechst High Intensity Objects (%),[3],20%
same,Population Membrane Permeable-Phenotype (%),[3],2%
same,Population Mitochondria Different-Phenotype (%),[3],97%
same,Population Mitotic Cells (%),[3],5%
same,Population Normal (%),[3],79%
same,Population Pyknosed Nuclei (%),[3],69%
same,Population Tubulin-Different-Phenotype (%),[3],89%
same,Total Cell Count,[3],231
same,Population Apoptotic (%),[4],96%
same,Population Fragmented Nuclei (%),[4],5%
same,Population Healthy Nuclei (%),[4],12%
same,Population Hoechst High Intensity Objects (%),[4],8%
same,Population Membrane Permeable-Phenotype (%),[4],11%
same,Population Mitochondria Different-Phenotype (%),[4],94%
same,Population Mitotic Cells (%),[4],3%
same,Population Normal (%),[4],91%
same,Population Pyknosed Nuclei (%),[4],82%
same,Population Tubulin-Different-Phenotype (%),[4],100%
same,Total Cell Count,[4],151
same,Population Apoptotic (%),[5],79%
same,Population Fragmented Nuclei (%),[5],11%
same,Population Healthy Nuclei (%),[5],26%
same,Population Hoechst High Intensity Objects (%),[5],17%
same,Population Membrane Permeable-Phenotype (%),[5],4%
same,Population Mitochondria Different-Phenotype (%),[5],97%
same,Population Mitotic Cells (%),[5],20%
same,Population Normal (%),[5],82%
same,Population Pyknosed Nuclei (%),[5],62%
same,Population Tubulin-Different-Phenotype (%),[5],97%
same,Total Cell Count,[5],190
same,Population Apoptotic (%),[6],57%
same,Population Fragmented Nuclei (%),[6],2%
same,Population Healthy Nuclei (%),[6],52%
same,Population Hoechst High Intensity Objects (%),[6],3%
same,Population Membrane Permeable-Phenotype (%),[6],6%
same,Population Mitochondria Different-Phenotype (%),[6],94%
same,Population Mitotic Cells (%),[6],42%
same,Population Normal (%),[6],96%
same,Population Pyknosed Nuclei (%),[6],45%
same,Population Tubulin-Different-Phenotype (%),[6],94%
same,Total Cell Count,[6],239
same,Population Apoptotic (%),[7],91%
same,Population Fragmented Nuclei (%),[7],15%
same,Population Healthy Nuclei (%),[7],16%
same,Population Hoechst High Intensity Objects (%),[7],19%
same,Population Mitochondria Different-Phenotype (%),[7],96%
same,Population Mitotic Cells (%),[7],8%
same,Population Normal (%),[7],80%
same,Population Pyknosed Nuclei (%),[7],68%
same,Population Tubulin-Different-Phenotype (%),[7],77%
same,Total Cell Count,[7],236
same,Population Apoptotic (%),[8],98%
same,Population Fragmented Nuclei (%),[8],4%
same,Population Healthy Nuclei (%),[8],20%
same,Population Hoechst High Intensity Objects (%),[8],14%
same,Population Membrane Permeable-Phenotype (%),[8],3%
same,Population Mitochondria Different-Phenotype (%),[8],100%
same,Population Mitotic Cells (%),[8],1%
same,Population Normal (%),[8],85%
same,Population Pyknosed Nuclei (%),[8],74%
same,Population Tubulin-Different-Phenotype (%),[8],81%
same,Total Cell Count,[8],151
same,Population Apoptotic (%),[9],75%
same,Population Fragmented Nuclei (%),[9],19%
same,Population Healthy Nuclei (%),[9],46%
same,Population Hoechst High Intensity Objects (%),[9],9%
same,Population Membrane Permeable-Phenotype (%),[9],0%
same,Population Mitochondria Different-Phenotype (%),[9],96%
same,Population Mitotic Cells (%),[9],24%
same,Population Normal (%),[9],90%
same,Population Pyknosed Nuclei (%),[9],33%
same,Population Tubulin-Different-Phenotype (%),[9],86%
same,Total Cell Count,[9],241
same,Population Apoptotic (%),[10],69%
same,Population Fragmented Nuclei (%),[10],6%
same,Population Healthy Nuclei (%),[10],68%
same,Population Hoechst High Intensity Objects (%),[10],2%
same,Population Membrane Permeable-Phenotype (%),[10],1%
same,Population Mitochondria Different-Phenotype (%),[10],77%
same,Population Mitotic Cells (%),[10],30%
same,Population Normal (%),[10],97%
same,Population Pyknosed Nuclei (%),[10],25%
same,Population Tubulin-Different-Phenotype (%),[10],91%
same,Total Cell Count,[10],327
same,Population Apoptotic (%),[11],95%
same,Population Fragmented Nuclei (%),[11],20%
same,Population Healthy Nuclei (%),[11],10%
same,Population Hoechst High Intensity Objects (%),[11],28%
same,Population Membrane Permeable-Phenotype (%),[11],5%
same,Population Mitochondria Different-Phenotype (%),[11],94%
same,Population Mitotic Cells (%),[11],4%
same,Population Normal (%),[11],71%
same,Population Pyknosed Nuclei (%),[11],68%
same,Population Tubulin-Different-Phenotype (%),[11],61%
same,Total Cell Count,[11],241
same,Population Apoptotic (%),[12],98%
same,Population Fragmented Nuclei (%),[12],5%
same,Population Healthy Nuclei (%),[12],31%
same,Population Hoechst High Intensity Objects (%),[12],27%
same,Population Membrane Permeable-Phenotype (%),[12],2%
same,Population Mitochondria Different-Phenotype (%),[12],100%
same,Population Mitotic Cells (%),[12],1%
same,Population Normal (%),[12],72%
same,Population Pyknosed Nuclei (%),[12],62%
same,Population Tubulin-Different-Phenotype (%),[12],55%
same,Total Cell Count,[12],148
